According to ChEMBL document CHEMBL3232766, “Discovery of lead compounds targeting the bacterial sliding clamp using a fragment-based approach” (J Med Chem, 2014):
pIC50, pKi: −log10 of the molar value. Converted amounts (≈) assume the structure as drawn. The source made the active and inactive calls. The rule behind the calls is not given here.

Experiments:
Escherichia coli [1] = assay: Inhibition of Escherichia coli DNA polymerase 3 beta assessed as inhibition of 5-carboxyfluorescein-QLDLF binding at <1 mM by fluorescence polarization-based competition assay
Summary of the method: (§1)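 Competition fluorescence polarization with E. coli sliding clamp and tracer 5-carboxyfluorescein-QLDLF (Kd 70 nM). Inhibition of tracer binding plotted against inhibitor concentration. IC50 converted to Ki using the Kenakin correction for ligand depletion.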

[2] = Distribution coefficient, log D of the compound at pH 7.2; type: physicochemical; details: octanol/water
[3] = Inhibition of Escherichia coli DNA polymerase 3 beta assessed as inhibition of 5-carboxyfluorescein-QLDLF binding by fluorescence polarization-based competition assay; summary of the method: as §1
Escherichia coli [4] = assay: Inhibition of Escherichia coli DNA polymerase 3 beta assessed as inhibition of M13 ssDNA replication at 500 to 1000 uM after 60 mins by agarose gel electrophoresis-UV transilluminator analysis in presence of polymerase 3 alpha and reconstituted clamp loader complex gamm3-delta-delta'
Summary of the method: (§2)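 Reconstituted replication of 3 nM RNA-primed M13 ssDNA in 20 mM Tris-HCl pH 7.6, 10 mM MgCl2, 0.8 mM ATP, 8.4 mM DTT, 0.6 mM each dNTP, 120 mM NaCl, with 211 nM Pol III α, 700 nM SSB tetramer, 210 nM β dimer, 42 nM γ3δδ′. Compounds added at 0 °C, final 3.4% DMSO. Run 60 min at 30 °C, quenched with EDTA/SDS, products resolved on 0.7% agarose, SYBR Gold stained, viewed by UV.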

Escherichia coli [5] = assay: Antibacterial activity against Escherichia coli DH5[alpha] after 24 hrs by broth microdilution method; type: functional
Summary of the method: (§3)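 CLSI broth microdilution in cation-adjusted Mueller Hinton II broth. Overnight cultures diluted to 5 × 10⁴ CFU/mL. Compounds from 100 mM DMSO stocks, serially 2-fold diluted. OD read at 595 nm before and after 24 h at 37 °C. MIC taken as lowest concentration with background-subtracted OD <0.1. Controls: medium blank, DMSO vehicle, antibiotic.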

Bacillus subtilis = assay: Antibacterial activity against Bacillus subtilis SU5 after 24 hrs by broth microdilution method; type: functional; details: SU5, 24 h; summary of the method: as §3
Acinetobacter baylyi = assay: Antibacterial activity against Acinetobacter baylyi ADP1 after 24 hrs by broth microdilution method; type: functional; details: ADP1, 24 h; summary of the method: as §3
Staphylococcus aureus = assay: Antibacterial activity against Staphylococcus aureus NCTC 8325 after 24 hrs by broth microdilution method; type: functional; details: NCTC 8325, 24 h; summary of the method: as §3
Escherichia coli [6] = assay: Inhibition of Escherichia coli DNA polymerase 3 beta assessed as inhibition of M13 ssDNA replication at 250 uM after 60 mins by agarose gel electrophoresis-UV transilluminator analysis in presence of polymerase 3 alpha and reconstituted clamp loader complex gamm3-delta-delta'; summary of the method: as §2

## O=[N+]([O-])c1ccc2cn[nH]c2c1
Escherichia coli [1]
  inhibition: inactive

## Clc1ccc2c(c1)c1ccccc1n2CC1CO1 (centres undefined)
[2]
  logD: 4.93
[3]
  pIC50: 3.45
  pKi: 3.70
Escherichia coli [4]
  inhibition: Active

## CCOC(=O)[C@@H]1CCCc2c1[nH]c1ccc(Cl)cc21
[2]; read-out: logD
  logD: 4.44
Escherichia coli [5]
  MIC: 78 µM (≈ 21.7 µg/mL)
[3]
  pIC50: 3.05
  pKi: 3.30
Bacillus subtilis
  MIC: 78 µM (≈ 21.7 µg/mL)
Acinetobacter baylyi
  MIC: 156 µM (≈ 43.3 µg/mL)
Staphylococcus aureus
  MIC: 78 µM (≈ 21.7 µg/mL)

## O=C(O)c1cc2[nH]c3c(c2cc1Cl)CCCC3
[2]; read-out: logD
  logD: -0.48
Escherichia coli [5]
  MIC: 2500 µM (≈ 624 µg/mL)
[3]
  pIC50: 3.41
  pKi: 3.67
Bacillus subtilis
  MIC: 2500 µM (≈ 624 µg/mL)
Escherichia coli [4]
  inhibition: Active
Acinetobacter baylyi
  MIC: 5000 µM (≈ 1250 µg/mL)
Staphylococcus aureus
  MIC: 2500 µM (≈ 624 µg/mL)

## O=C1Nc2ccc(Cl)cc2C1=O
Escherichia coli [1]
  inhibition: inactive

## COC(=O)[C@@H]1CCCc2c1[nH]c1ccc(Cl)cc21
Escherichia coli [5]
  MIC: 156 µM (≈ 41.1 µg/mL)
[3]
  pIC50: < 3.00
Bacillus subtilis
  MIC: 78 µM (≈ 20.6 µg/mL)
Acinetobacter baylyi
  MIC: 78 µM (≈ 20.6 µg/mL)
Staphylococcus aureus
  MIC: 156 µM (≈ 41.1 µg/mL)

## O=C(O)c1ccc(-c2ccc(F)cc2)cc1
[2]; read-out: logD
  logD: -3.17
Escherichia coli [5]
  MIC: 2500 µM (≈ 541 µg/mL)
[3]
  pIC50: 3.30
  pKi: 3.55
Bacillus subtilis
  MIC: 2500 µM (≈ 541 µg/mL)
Escherichia coli [4]
  inhibition: Active
Acinetobacter baylyi
  MIC: 5000 µM (≈ 1080 µg/mL)
Staphylococcus aureus
  MIC: 5000 µM (≈ 1080 µg/mL)

## NC(=O)c1ccc(F)c(F)c1
Escherichia coli [1]
  inhibition: inactive

## O=C(O)[C@@H]1CCCc2c1[nH]c1ccc(Cl)cc21
[2]; read-out: logD
  logD: 0.36
Escherichia coli [5]
  MIC: 313 µM (≈ 78.2 µg/mL)
[3]
  pIC50: 3.94
  pKi: 4.19
Bacillus subtilis
  MIC: 156 µM (≈ 39 µg/mL)
Acinetobacter baylyi
  MIC: 313 µM (≈ 78.2 µg/mL)
Escherichia coli [6]
  inhibition: Active
Staphylococcus aureus
  MIC: 156 µM (≈ 39 µg/mL)

## O=[N+]([O-])c1ccc2[nH]ccc2c1
Escherichia coli [1]
  inhibition: inactive
